For test [1], the system named is Mycobacterium tuberculosis. As to the kind of experiment: Antimicrobial activity against Mycobacterium tuberculosis H37Ra after 5 days by serial macrobroth dilution method. The class given is functional, organism-based. To be noted: 120 h. Summed up: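 M. tuberculosis H37Ra in 7H9 with 0.5% glycerol, 10% ADC and 0.05% Tween80. Serial macrobroth dilution 128–0.5 μg/mL, log-phase inoculum to final OD600 0.005, 37°C, 200 rpm. Growth read visually at 5 days. No-compound and DMSO controls included. Three biological replicates averaged.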
(In general: Broth dilution looks for growth in wells or tubes with falling amounts of substance.)

A short description of test [2]: Inhibition of Mycobacterium tuberculosis NDH2.
The nature of test [3]: (§1) Inhibition of NDH2 in Mycobacterium smegmatis (MC2) 155 membranes assessed NADH oxidation relative to control. Also noted: species or system Mycolicibacterium smegmatis. Summed up:
(§2)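 M. smegmatis membranes at 50 μg/mL in 20 mM sodium phosphate pH 8.0 at 37°C, with compound (0–200 μM) preincubated 30 s. Reaction started with 200 μM NADH; A340 followed (ε 6.22 mM⁻¹cm⁻¹), activity in μmol NADH/min/mg. Data normalized to uninhibited activity, IC50 by log(inhibitor) vs response fit. Mean of three independent experiments.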

The subject of test [4] is Mycolicibacterium smegmatis. Nature of the test: Antimicrobial activity against Mycobacterium smegmatis (MC2) 155 after 24 hrs by serial macrobroth dilution method. The class given is functional. To be noted: (MC2) 155, 24 h. Summed up: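 Serial macrobroth dilution, 128–0.5 μg/mL in LBT (LB + 0.05% Tween80). Log-phase mc²155 inoculated to final OD600 0.005, incubated 37°C at 200 rpm. Growth scored by eye after 24 h. No-compound and DMSO controls included. Figure data are the average of three biological replicates.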

Test [5] has as its system Mycolicibacterium smegmatis. Nature of the test: Inhibition of NDH2 in Mycobacterium smegmatis (MC2) 155 membrane assessed inhibition of oxygen consumption relative to control. Summed up:
(§3)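 Clark-type O2 electrode, 2 mL mix at 37°C, calibrated to 220 nmol O2/mL with air-saturated 20 mM sodium phosphate pH 8.0. M. smegmatis membrane vesicles (French press, 100,000 × g pellet) driven by 10 mM NADH. Test range 0–80 μM; TPZ 0–200 μM. Controls: 80 μM comparators, DMSO, 200 μM KCN, no compound. Two-tailed t-test, p<0.05.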

Test [6] relates to Mycolicibacterium smegmatis. As to the kind of experiment: Bacteriostatic against Mycobacterium smegmatis at 4.8 ug/ml after 3 to 24 hrs by colony forming unit count method. Format: functional, organism-based. Summed up:
(§4)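 Cultures grown in LBT to OD600 ~0.5, then dosed at 8.9 μM per OD600, or CCCP at 500 μM; no-compound and DMSO controls. OD600 taken at 0, 3, 9 and 24 h. CFU at 0, 9 and 24 h: cells washed, diluted in PBS + 0.05% Tween80, spotted on LBT (Miles–Misra), counted after 3 days at 37°C (5–50 colonies). Three biological replicates.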

Test [7] concerns Mycolicibacterium smegmatis. Nature of the test: Bactericidal activity against Mycobacterium smegmatis at 8.9 uM after 3 to 24 hrs by colony forming unit count method. Format: functional, organism-based. Summed up:
as §4

The test system of test [8] is Mycolicibacterium smegmatis. Described as §1. The essentials: as §2
Test [9] relates to Mycolicibacterium smegmatis. As to the kind of experiment: Effect on NDH2 in Mycobacterium smegmatis (MC2) 155 membrane assessed increase in oxygen consumption relative to control. The essentials: as §3
Test [10] relates to Mycolicibacterium smegmatis. Nature of the test: Bactericidal activity against Mycobacterium smegmatis at 500 uM after 3 to 24 hrs by colony forming unit count method. Format: functional, organism-based. The essentials:
as §4

The structures appear in SMILES notation. Values after ≈ are worked out from the molar mass of the structure shown. Active and inactive are the calls of the source. The rule behind the calls is not given here. Bounds are passed on as bounds.

By IC50 is commonly meant the point on the concentration scale where inhibition reaches its midpoint. Read a low IC50 as greater potency in that assay. A word on the MIC: it is the lowest concentration that inhibits growth of the organism. A higher MIC goes with a less susceptible organism.

As to `CN1CCN(CCCN2c3ccccc3Sc3ccc(C(F)(F)F)cc32)CC1` [TRIFLUOPERAZINE], the IC50 in [1] came to 8 µg/mL (≈ 19.6 µM); in test [2] it was 12 µM; in [3] it was 60.1 µM. The compound also yielded an MIC in [4] of 64 µg/mL (≈ 157 µM). Further, the INH in test [5] amounted to 100 µM.
Take `FC(F)(F)c1ccc2c(c1)Nc1ccccc1S2`: in [1], the IC50 was over 64 µg/mL. The MIC in [4] was over 64 µg/mL.
On to `[Cl-].c1ccc([P+](CCCN2c3ccccc3Sc3ccccc32)(c2ccccc2)c2ccccc2)cc1`, for which, in test [3], the IC50 was 15.1 µM. Also, in test [6], the result was Active. Further, in test [4], it took 4 µg/mL to inhibit growth (MIC). In test [5], this compound showed an INH of 40 µM.
For the compound `c1ccc2c(c1)Nc1ccccc1S2` [PHENOTHIAZINE], the result in [7] was inactive. The compound further came in with an IC50 in [1] of over 64 µg/mL. In addition, in test [8], the inhibition entry is “inactive”. Further, the MIC in test [4] is over 64 µg/mL.
On to `FC(F)(F)c1ccc2c(c1)N(CCC[P+](c1ccccc1)(c1ccccc1)c1ccccc1)c1ccccc1S2.[Cl-]`, for which, in test [1], the half-maximal inhibitory concentration (IC50) amounted to 1 µg/mL. This compound also returned an MIC in test [4] of 12 µg/mL.
As to `C=C(C)[C@H]1Cc2c(ccc3c2O[C@@H]2COc4cc(OC)c(OC)cc4[C@@H]2C3=O)O1`, the inhibition result in [8] was “inactive”.
`CC(CN1c2ccccc2Sc2ccccc21)N(C)C` (stereo not drawn) [PROMETHAZINE] displayed an MIC in test [1] of 20 µg/mL (≈ 70.3 µM).
Take `CCC[P+](c1ccccc1)(c1ccccc1)c1ccccc1.[Br-]`: the result in test [7] was inactive. Besides, the IC50 in test [1] is over 128 µg/mL. Also, the outcome in test [9] was Active. Further, the inhibition entry in [8] is “inactive”. This compound also registered an MIC in [4] of over 128 µg/mL.
Turning to `CN(C)CCCN1c2ccccc2Sc2ccc(Cl)cc21` [CHLORPROMAZINE], in test [1], the MIC amounted to 10 µg/mL (≈ 31.4 µM). The compound also had an IC50 in test [2] of 10 µM.
Take `Clc1ccc2c(c1)N(CCC[P+](c1ccccc1)(c1ccccc1)c1ccccc1)c1ccccc1S2.[Cl-]`: the IC50 in test [1] worked out at 1 µg/mL. Further, it took 6 µg/mL to inhibit growth in test [4] (MIC).
Take `N#CC(C#N)=NNc1cccc(Cl)c1`: the outcome in [10] was Active.
Compound `Clc1ccc2c(c1)Nc1ccccc1S2` displayed an IC50 in [1] of over 64 µg/mL. Besides, the MIC in test [4] was over 64 µg/mL.
In turn, `CN(C)CCCN1c2ccccc2Sc2ccccc21` [PROMAZINE] gave an IC50 in test [1] of 128 µg/mL (≈ 450 µM). Also, the MIC in test [4] is over 128 µg/mL.

The values are drawn from ChEMBL document CHEMBL3352574, “Incorporation of triphenylphosphonium functionality improves the inhibitory properties of phenothiazine derivatives in Mycobacterium tuberculosis” (Bioorg Med Chem, 2014).
